These results are taken from ChEMBL document CHEMBL5346886 (Eur J Med Chem, 2023).

For data set [1], the system named is Murine hepatitis virus. The data set can be described thus: Antiviral activity against Murine hepatitis virus-A59 infected in mouse L929 cells assessed as reduction in viral copy pre-infected with cell for 1 hrs followed by compound addition and measured after 48 hrs by RT-qPCR analysis. It counts as functional, organism-based. As to conditions: Murine coronavirus. The gist of the method: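 L929 cells in DMEM with 10% FBS were washed serum-free at 80% confluence and infected with MHV-A59 at MOI 0.01 for 1 h at 37 °C. Compounds were added at 0.1–100 μmol/L, with DMSO as blank control. After 48 h at 37 °C, the viral M gene in supernatant was measured by qRT-PCR. Percent inhibition was derived from copy number and EC50 from curve fitting.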

The subject of data set [2] is Murine hepatitis virus. In words: Antiviral activity against murine hepatitis virus-A59 infected in BALB/c mouse assessed as inhibition of viral titer in liver at 10 to 200 mg/kg, po administered once daily one hour post infection and measured after 3 days by qRT-PCR analysis. As to conditions: dose 10-200 mg/kg, time 3.0 day. Type of data set: functional, organism-based. An outline of the steps: (§1)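 SPF male BALB/c mice aged 3–4 weeks were put under isoflurane and inoculated intranasally with 30 μL MHV-A59 (TCID50 = 10−7.125/100 μL) in PBS. Oral dosing once daily in 15% Cremophor EL/82.5% PBS/2.5% DMSO started at 1 hpi and ran for four days; groups had 12 mice. At 3 dpi, 4 mice per group were killed and lung and liver M-gene copies measured by qRT-PCR.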

Data set [3] concerns Murine hepatitis virus. In words: Antiviral activity against murine hepatitis virus-A59 infected in BALB/c mouse assessed as inhibition of viral titer in lungs at 200 mg/kg, po administered once daily one hour post infection and measured after 3 days by qRT-PCR analysis. Type of data set: functional, organism-based. As to conditions: time 3.0 day. An outline of the steps: as §1
On the technique in general: Real-time PCR tracks product formation cycle by cycle.

Data set [4] can be described thus: Drug metabolism in Sprague-Dawley rat assessed as hydrolysis-mediated ibuprofen metabolite formation at 25 mg/kg, po administered as single dose and measured after 24 hrs by LC-MS/MS analysis. It counts as ADME, organism-based. Conditions: in vivo. The gist of the method:
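Male SD rats (n = 3), fasted 12 h, dosed intragastrically; jugular vein blood into EDTA-K2 tubes at 0.25, 0.5, 1, 2, 3, 4, 6, 8 and 24 h; plasma protein-precipitated with acetonitrile, filtered, analytes measured by LC/MS/MS; noncompartmental PK analysis; mean ± SD.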

The subject of data set [5] is Murine hepatitis virus. The data set can be described thus: Antiviral activity against murine hepatitis virus-A59 infected in BALB/c mouse model of acute liver injury assessed as reduction in plasma ALT level at 10 to 200 mg/kg, po administered once daily one hour post infection and measured after 3 days. It counts as functional, organism-based. As to conditions: dose 10-200 mg/kg, time 3.0 day. An outline of the steps: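 Male BALB/c mice were infected intranasally with MHV-A59 (30 μL, TCID50 = 10−7.125/100 μL) and dosed orally once daily from 1 hpi for four days in 15% Cremophor EL/82.5% PBS/2.5% DMSO. At 3 dpi, blood from 4 euthanized mice per group was left to clot at room temperature and centrifuged. Serum ALT and AST were measured on a clinical chemistry analyzer.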

The test system of data set [6] is Murine hepatitis virus. In words: Antiviral activity against murine hepatitis virus-A59 infected in po dosed BALB/c mouse assessed as inhibition of viral replication in liver administered once daily one hour post infection and measured after 3 days by qRT-PCR analysis. It counts as functional, organism-based. Conditions: dose 10-200 mg/kg, time 3.0 day. An outline of the steps:
as §1

A further data set deals with Canine coronavirus. The data set can be described thus: Antiviral activity against Canine coronavirus infected in CRFK cells assessed as reduction in viral copy pre-infected with cells for 1 hrs followed by compound addition and measured after 48 hrs by RT-qPCR analysis. Type of data set: functional, organism-based. As to conditions: Alphacoronavirus 1, CRFK. An outline of the steps: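 CRFK cells (CCoV, FIPV) or ST cells (TGEV) were grown in DMEM with 10% FBS at 37 °C, 5% CO2. At 80% confluence they were washed in serum-free medium and infected at MOI 0.01 for 1 h at 37 °C. Compounds were then added at 0.1–100 μmol/L, with DMSO as blank. After 48 h, cells and supernatants were analysed by qRT-PCR. Inhibition came from viral copy number, and EC50 from curve fitting.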

Data set [7] in a line: Drug distribution in BALB/c mouse plasma assessed as hydrolyzed ibuprofen metabolite at 200 mg/kg, po administered as single dose and measured after 1 hrs by LC-MS/MS analysis. Type of data set: ADME, organism-based. Conditions: in vivo.
The test system of data set [8] is Murine hepatitis virus. In words: Antiviral activity against murine hepatitis virus-A59 infected in BALB/c mouse assessed as reduction in IL-6 production in liver at 10 to 100 mg/kg, po administered once daily one hour post infection and measured after 3 days by ELISA analysis. Type of data set: functional, organism-based. Conditions: dose 10-100 mg/kg, time 3.0 day. An outline of the steps:
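MHV-A59 was inoculated intranasally into male BALB/c mice (30 μL, TCID50 = 10−7.125/100 μL), with oral dosing once daily from 1 hpi for four days. At 3 dpi, 0.1 g lung or liver from 4 mice per group was homogenized in 0.9 mL water at 4 °C and centrifuged. Supernatant IFN-β was read by ELISA; TNF-α, IFN-γ, IL-1β, IL-6 and CXCL10 by multi-analyte kit, with OD 450 nm against standards.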

Data set [9] can be described thus: Drug metabolism in Sprague-Dawley rat assessed as hydrolysis-mediated ibuprofen metabolite formation at 5 mg/kg, iv administered as single dose and measured after 24 hrs by LC-MS/MS analysis. As to conditions: in vivo. It counts as ADME, organism-based.
Data set [10] has as its system Murine hepatitis virus. The data set can be described thus: Antiviral activity against murine hepatitis virus-A59 infected in po dosed BALB/c mouse assessed as inhibition of viral replication in lungs administered once daily one hour post infection and measured after 3 days by qRT-PCR analysis. It counts as functional, organism-based. Conditions: dose 10-200 mg/kg, time 3.0 day. An outline of the steps:
as §1

For data set [11], the system named is Murine hepatitis virus. In words: Antiviral activity against murine hepatitis virus-A59 infected in BALB/c mouse assessed as remission of hemorrhage in liver at 200 mg/kg, po administered once daily one hour post infection and measured after 3 days by H&E staining based analysis. As to conditions: time 3.0 day. It counts as functional, organism-based. An outline of the steps: (§2)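 In male BALB/c mice (3–4 weeks), MHV-A59 was given intranasally (30 μL, TCID50 = 10−7.125/100 μL). Oral dosing once daily in a Cremophor EL/PBS/DMSO vehicle began at 1 hpi and lasted four days. At 3 dpi, lungs and livers from 4 mice per group were fixed in zinc formalin and paraffin-embedded. Sections of about 4 μm were stained with H&E and examined at 200× and 400×.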

Data set [12] can be described thus: Drug distribution in BALB/c mouse lung assessed as hydrolyzed GS-441524 metabolite at 200 mg/kg, po administered as single dose and measured after 1 hrs by LC-MS/MS analysis. Conditions: in vivo. Type of data set: ADME, organism-based.
The nature of data set [13]: Drug distribution in BALB/c mouse kidney assessed as hydrolyzed ibuprofen metabolite at 200 mg/kg, po administered as single dose and measured after 1 hrs by LC-MS/MS analysis. It counts as ADME, organism-based. As to conditions: in vivo.
For data set [14], the system named is Murine hepatitis virus. In words: Antiviral activity against murine hepatitis virus-A59 infected in BALB/c mouse assessed as alleviation of thickened alveolar septa in lungs at 200 mg/kg, po administered once daily one hour post infection and measured after 3 days by H&E staining based analysis. Conditions: time 3.0 day. It counts as functional, organism-based. The gist of the method:
as §2

In data set [15] the test system is Murine hepatitis virus. The data set can be described thus: Antiviral activity against murine hepatitis virus-A59 infected in BALB/c mouse assessed as survival rate at 10 mg/kg, po administered once daily one hour post infection and measured after 23 days relative to control. As to conditions: Murine coronavirus, A59, 552 h, time 23 day. It counts as functional. The gist of the method: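 Male SPF BALB/c mice (3–4 weeks) were anaesthetised with isoflurane and given 30 μL MHV-A59 intranasally (TCID50 = 10−7.125/100 μL) in PBS. Oral dosing once daily in 15% Cremophor EL/82.5% PBS/2.5% DMSO began at 1 hpi and ran for four days, at 10, 50 or 200 mg/kg. There were 12 mice per group, with 4 culled at 3 dpi. Body weight, clinical signs and death were recorded daily to 23 days.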

SMILES strings stand for the structures. Active and inactive are the calls of the source. The rule behind the calls is not given here.

Broadly, the EC50 is the concentration giving half of the maximal effect. Consider `CC(C)Cc1ccc(C(C)C(=O)OC[C@H]2O[C@@](C#N)(c3ccc4c(N)ncnn34)[C@H](O)[C@@H]2O)cc1` (stereo partly specified), for which the EC50 with Murine hepatitis virus [1] stood at 1150 nM; with Canine coronavirus, 1410 nM. In addition, the outcome with Murine hepatitis virus [2], in the data set on Murine hepatitis virus [3], in the data set with Murine hepatitis virus [5], with Murine hepatitis virus [8], in the data set on Murine hepatitis virus [11] and in the data set with Murine hepatitis virus [14] was Active. Also, the Drug metabolism result in data set [4] and in data set [9] was “Metabolite_Detected” each time. The Activity entry with Murine hepatitis virus [6] and in the data set on Murine hepatitis virus [10] was “Dose-Dependent Effect” throughout. In addition, the Drug uptake entry in [7], in [12] and in data set [13] was “Active” each time. For the same compound, in the data set with Murine hepatitis virus [15], the survival at 10 mg/kg came to 100%.
